Screening data from PubChem BioAssay.
Only some compounds are listed: those with a hit (about 3.1% of all), similar ones and a draw of the others.
KCNK3 inh: human KCNK3 channel inhibition, primary screen | O14649 | CHO-KCNK3 thallium flux, FluxOR fluorescence; hits give low values | B-score at 10 µM | 340,000 tested, 0.84% active | AID 602410;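 active = B-score under library mean minus 4 SD, starting fluorescence ratio at most library mean plus 5 SD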;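 note: more negative B-score means stronger inhibition of thallium flux through KCNK3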
Target sequence (O14649 whole entry, looked up): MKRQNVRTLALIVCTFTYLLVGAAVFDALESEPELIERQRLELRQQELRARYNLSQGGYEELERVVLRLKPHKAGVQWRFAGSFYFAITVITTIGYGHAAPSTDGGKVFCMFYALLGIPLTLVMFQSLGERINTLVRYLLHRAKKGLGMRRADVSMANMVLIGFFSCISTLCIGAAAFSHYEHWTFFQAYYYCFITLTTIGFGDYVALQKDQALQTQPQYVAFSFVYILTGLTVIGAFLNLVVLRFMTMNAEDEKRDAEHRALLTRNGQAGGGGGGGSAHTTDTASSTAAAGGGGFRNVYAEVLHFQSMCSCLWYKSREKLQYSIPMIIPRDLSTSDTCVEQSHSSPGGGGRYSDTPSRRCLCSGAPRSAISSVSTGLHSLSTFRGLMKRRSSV
hERG rescue: shields human hERG channel from block by proarrhythmic agents; 310,000 tested, 0.51% active; Q12809; activation (rescue from dofetilide block), less the hit threshold, % at 10 µM; CHO-hERG, FluxOR thallium flux, dofetilide IC70 present;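 active = activation above the mean of controls blocked by dofetilide plus 5 SD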;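 note: thallium influx through hERG after potassium depolarization seen as dye fluorescence rise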
KCNQ1 inh: blocks the human KCNQ1 potassium channel | P51787 | CHO-K1 KCNQ1, FluxOR thallium flux fluorescence; hits give high values | B-score at 10 µM | 310,000 tested, 1.3% active | AID 2642;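 active = compounds whose thallium flux B-score, printed positive for inhibition, exceeds three library SD while starting fluorescence stays within three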;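 note: channel opened by potassium depolarization with thallium stimulus after 20 min compound exposure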
KCNQ1 pot: potentiators or activators of human KCNQ1 potassium channel. 310,000 tested, 0.35% active. CHO-K1 KCNQ1, thallium flux FluxOR fluorescence; hits give high values. P51787. B-score at 10 µM;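 active = fluorescence ratio B-score, a plate-corrected score, at least three library SD, with initial intensity B-score within 5 SD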
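Material: CHO-K1 cells stably expressing KCNQ1. Medium: assay buffer for compound exposure, DMSO matched across wells. Reagent: K+/Tl+ depolarizing stimulus. Compound dosing: single-concentration screen. Times: 37 °C overnight plating, 90-min dark dye load, 20-min compound pretreatment. Technique: FluxOR Tl+ flux fluorescence.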
KCNK9 inh: blocks the human KCNK9 two-pore domain potassium channel | HEK293 KCNK9, FluxOR thallium flux fluorescence; hits give low values | B-score at 10 µM | AID 488922 | 310,000 tested, 1.2% active;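 active = ratio B-score over 3 SD below the library mean, with starting fluorescence within 5 SD of its mean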;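 note: negative B-score means less thallium flux so channel inhibition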
* hit, by the source's call; i = inactive; / = not tested or not shown.

SMILES	KCNK3 inh	hERG rescue	KCNQ1 inh	KCNQ1 pot	KCNK9 inh
COC(=O)C12OCC34C(CC5C(C)=C(O)C(=O)CC5(C)C3C(O)C1O)OC(=O)C(OC(=O)C=C(C)C)C24 (configuration not stated)	i	/	/	/	/
Fc1ccc(-n2cc(-c3ccccc3)c3c(NN4CCOCC4)ncnc32)cc1	i	-17	i	i	i
COc1cccc(CN2CCN(c3cccc(C(F)(F)F)c3)CC2)c1OC	i	-13	i	i	i
CCOC(=O)c1c(NC(=O)CSc2nc3ccccc3o2)sc(C)c1C	i	-12	i	i	i
O=C(OCC(=O)N1CCN(c2ccccc2)CC1)c1cccc(Cl)c1	i	-10	i	i	i
CCOC(=O)c1sc2nc(Cc3ccc(Cl)cc3)[nH]c(=S)c2c1C	i	75*	i	46*	i
Cn1c(C(=O)N2CCCC(C(=O)NCc3cccs3)C2)cc2sccc21 (configuration not stated)	i	6.0*	i	i	i
CCCOc1ccc(C(=O)NNC(=S)NC(=O)c2ccccc2)cc1	i	17*	i	34*	i
Cc1ccc(C)c(N2CCN(S(=O)(=O)c3ccc(-c4cc(C)no4)s3)CC2)c1	i	-9	i	i	i
Cc1c(Cl)cccc1NC(=S)NCCc1ccc(C(F)(F)F)cc1	i	-10	7*	i	i
O=C(COc1ccc2ccccc2c1)NNC(=O)C(=O)Nc1ccccc1	i	45*	i	35*	i
O=C(CNS(=O)(=O)c1ccccc1)OCC(=O)c1c[nH]c2ccccc12	i	/	/	/	/
Cc1cccc(N2CCN(C(=O)COc3ccc4ccc(=O)oc4c3)CC2)c1C	i	-9	i	i	i
Cc1ccc(-c2nc(CSCC(=O)N3CCN(c4ccccn4)CC3)c(C)o2)cc1	-8.9*	-18	i	i	i
O=C(NC(=S)NC1CCCc2ccccc21)c1ccc(F)cc1 (configuration not stated)	i	-8	i	9*	i
COc1ccc(NC(=O)c2cc(S(=O)(=O)N3CCc4ccccc43)cn2C)cc1OC	i	-10	i	i	i
CC(=O)c1sc(-c2ccc(F)cc2F)nc1C	i	-4	i	i	i
Cn1c(=O)c2c(nc(Br)n2Cc2nnc(N)s2)n(C)c1=O	i	-13	i	i	i
COc1ccc(NS(=O)(=O)c2cc(NC(=O)CCc3ccc(OC)c(OC)c3)ccc2N2CCOCC2)cc1	i	/	/	/	/
COc1ccc(Cl)cc1CN1CCN(c2nc(C)cc(C)c2C#N)CC1	-9.6*	-12	i	i	i
CCOCC(=O)OCC(=O)Nc1cc(OC)c([N+](=O)[O-])cc1C	i	4.9*	i	i	i
O=C(NNC(=S)NCc1ccccc1)c1ccccc1OC(F)F	i	-7	i	i	i
CCCOc1ccc(-c2c(C(=O)N/N=C/c3ccccc3OCC)nnn2-c2nonc2N)cc1	i	37*	i	i	i
CN1C(=O)/C(=C/c2cc(N=Nc3ccccc3)ccc2O)SC1=S	i	-8	7*	i	i
CCOC(=O)c1c(C)[nH]c(C(=O)NCC(c2ccco2)N2CCCCC2)c1C (configuration not stated)	i	/	/	/	/
SMILES	KCNK3 inh	hERG rescue	KCNQ1 inh	KCNQ1 pot	KCNK9 inh
CCOC(=O)/C(C#N)=N/Nc1ccc(S(=O)(=O)Nc2cc(OC)nc(OC)n2)cc1	i	-6	i	i	i
C#CCOCCOCCOCCNc1nc(N2CCN(C(=O)C([C@@H](C)CC)n3cc(C(N)Cc4ccc(O)cc4)nn3)CC2)nc(N2CCN(C(=O)[C@H](CCC(=O)O)n3cc(C(N)CC(C)C)nn3)CC2)n1 (some centres not stated)	i	-5	i	24*	i
C/C(=N\NC(=O)c1cc2ccccc2cc1O)c1cccs1	i	-2	i	i	i
O=C(NCCc1c[nH]c2ccccc12)Nc1ccccc1	i	-11	i	i	-6.9*
CC(=O)N(C(C)=O)N1C(=O)/C(=C/c2ccc(Cl)cc2)SC1=S	i	-5	i	i	i
O=C(Nc1ccccc1N1CCN(C(=O)c2ccc(Cl)cc2)CC1)c1ccc([N+](=O)[O-])o1	-11*	-15	i	i	i
O=C(CCCCCCCC(=O)N1CCCCCC1)N1CCCCCC1	i	/	/	/	/
CC(=O)c1c(O)cc(C)n(-c2ccc(F)cc2)c1=O	i	-6	i	8*	i
C[C@@H](CC#N)CN1CC[C@H](C(C)(C)C)CCC1=O	i	5.0*	i	i	i
CCN(CC)c1ccc2c(-c3ccc(S(=O)(=O)O)cc3S(=O)(=O)[O-])c3ccc(=[N+](CC)CC)cc-3oc2c1	i	-41	25*	i	i
COc1ccc(NC(=O)c2c(Nc3ccccc3)sc(C(=O)c3ccc(F)cc3)c2N)cc1	i	-6	i	i	i
COc1ccc(NC(=O)COc2ccc(N(C)S(=O)(=O)c3ccc(Cl)cc3)cc2)cc1OC	i	-23	10*	i	i
N#CC(c1cccc(Cl)c1)c1ccc2c(C(F)(F)F)cc(C(F)(F)F)nc2n1 (configuration not stated)	i	-5	i	76*	i
Cn1nc(-c2ccc(Cl)cc2)nc2c(=O)n(C)c(=O)nc1-2	/	-7	i	9*	i
Cc1noc(NS(=O)(=O)c2ccc(NC(=O)C34CC5CC(C3)CC(n3cnc(Br)n3)(C5)C4)cc2)c1C	i	-5	i	i	i
CC(=O)N(CCC(Cc1ccccc1)c1ccc2c(c1)OCO2)Cc1ccc(Cl)cc1 (configuration not stated)	-8.9*	0	11*	i	-7.3*
CCOC(=O)c1cc(NC(=O)Nc2ccccc2Cl)c(C)nc1C	i	-12	i	i	i
O=C(Cc1nc2ccccc2[nH]1)c1cccc([N+](=O)[O-])c1	i	-16	8*	i	i
O=[N+]([O-])c1cc([N+](=O)[O-])c2c(=Nc3ccccc3)n(-c3ccccc3)n(O)c2c1	-9.9*	-29	6*	i	i
O=C1NC[C@H](Cc2ccccc2)N(C[C@H]2CCCN2C[C@H](Cc2ccccc2)N2C[C@H](Cc3ccccc3)N(CC3CCCCCC3)C(=O)C2=O)C1=O	-9*	/	/	/	/
O=[N+]([O-])c1ccc(NC(=S)NCCc2ccc(Cl)cc2)cc1	i	-14	8*	i	i
CCOC(=O)N1CCC(N2CCCC(CO)(Cc3ccccc3C)C2)CC1 (configuration not stated)	i	-10	i	i	i
Cc1ccc(S(=O)(=O)NCc2ccc(C(=O)NCCN(Cc3ccccc3)C(C)C)cc2)cc1	i	-13	6*	i	i
